Data taken from ChEMBL document CHEMBL1156657, “Structures and absolute configurations of sulfate-conjugated triterpenoids including an antifungal chemical defense of the green macroalga Tydemania expeditionis” (J Nat Prod, 2008).
pIC50: −log10 of the molar value.

Columns and labels:
BT-549 = experiment: Antitumor activity against human BT549 cells after 72 hrs by MTT assay; type: functional, cell-based; conditions: BT-549, 72 h
Outline: (§1)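 Cells seeded in 96-well plates; compounds added 24 h after seeding and left on for 72 h. Viable cells read spectrophotometrically after MTS tetrazolium staining, with dye conversion taken as proportional to live cells. IC50 for each cell line derived from dose–response curves.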

DU-4475 = experiment: Antitumor activity against human DU4475 cells after 72 hrs by MTT assay; type: functional, cell-based; conditions: DU-4475, 72 h
MDA-MB-468 = experiment: Antitumor activity against human MDA-MB-468 cells after 72 hrs by MTT assay; type: functional, cell-based; conditions: MDA-MB-468, 72 h; outline: as §1
MDA-MB-231 = experiment: Antitumor activity against human MDA-MB-231 cells after 72 hrs by MTT assay; type: functional, cell-based; conditions: MDA-MB-231, 72 h; outline: as §1
HCT-116 = experiment: Antitumor activity against human HCT116 cells after 72 hrs by MTT assay; type: functional, cell-based; conditions: HCT-116, 72 h; outline: as §1
NCI-H446 = experiment: Antitumor activity against human NCI-H446 cells after 72 hrs by MTT assay; type: functional, cell-based; conditions: NCI-H446, 72 h; outline: as §1
SHP77 = experiment: Antitumor activity against human SHP77 cells after 72 hrs by MTT assay; type: functional, cell-based; conditions: SHP77, 72 h; outline: as §1
PC-3 = experiment: Antitumor activity against human PC3 cells after 72 hrs by MTT assay; type: functional, cell-based; conditions: PC-3, 72 h; outline: as §1
[1] = Antitumor activity against human LNCaP-FGC cells after 72 hrs by MTT assay; type: functional, cell-based; conditions: LNCaP-Clone-FGC; outline: as §1
DU-145 = experiment: Antitumor activity against human Du145 cells after 72 hrs by MTT assay; type: functional, cell-based; conditions: DU-145, 72 h; outline: as §1
[2] = Antitumor activity against human A2780/DDP-S cells after 72 hrs by MTT assay; type: functional, cell-based; conditions: A2780, 72 h; outline: as §1
CCRF-CEM = experiment: Antitumor activity against human CCRF-CEM cells after 72 hrs by MTT assay; type: functional, cell-based; outline: as §1
Rotifers = experiment: Toxicity against Rotifers assessed as feeding at 10 ppm after 45 mins by injestion toxicity assay; type: organism-based; conditions: rotifera, in vivo, 0.75 h
Lindra thalassiae [3] = experiment: Antifungal activity against Lindra thalassiae ATCC 56663 after 6 days; type: functional, organism-based; conditions: Lindriella thalassiae, ATCC 56663, 144 h
Outline: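 Growth inhibition of marine fungal pathogen Lindra thalassiae ATCC 56663. IC50 derived from dose–response curves.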

Lindra thalassiae [4] = experiment: Antifungal activity against Lindra thalassiae ATCC 56663 at 0.67 mg/mL after 6 days; type: functional, Lindriella thalassiae

pIC50 (BT-549)	pIC50 (MDA-MB-468)	pIC50 (MDA-MB-231)	pIC50 (HCT-116)	pIC50 (NCI-H446)	pIC50 (PC-3)	pIC50 (DU-145)	pIC50 (CCRF-CEM)	pIC50 (Lindra thalassiae [3])	Structure (SMILES)	pIC50 (DU-4475)	pIC50 (SHP77)	pIC50 [1]	pIC50 [2]	Activity (Rotifers)	Activity (Lindra thalassiae [4])
4.51	4.51	4.51	4.51	4.51	4.51	4.51	4.51		CC(C)=CC(=O)C[C@@H](C)[C@H]1CC[C@@]2(C)[C@@H]3CC[C@H]4[C@](C)(COS(=O)(=O)[O-])[C@@H](OS(=O)(=O)[O-])CC[C@@]45C[C@@]35CC[C@]12C.[Na+].[Na+]	4.51	4.51	4.51	4.51	9%	
4.51	4.51	4.51	4.51	4.51	4.51	4.51	4.51	4.59	CC(C)C[C@H](O)C[C@@H](C)[C@H]1CC[C@@]2(C)[C@@H]3CC[C@H]4[C@](C)(COS(=O)(=O)[O-])[C@@H](OS(=O)(=O)[O-])CC[C@@]45C[C@@]35CC[C@]12C.[Na+].[Na+]	4.51	4.51	4.51	4.51	9%	670 µg/mL
								4.26	CC(C)C[C@H](O)C[C@@H](C)[C@H]1CC[C@@]2(C)[C@@H]3CC[C@H]4[C@](C)(COS(=O)(=O)O)[C@@H](O)CC[C@@]45C[C@@]35CC[C@]12C						
4.51	4.51	4.51	4.51	4.51	4.51	4.51	4.51		CC(C)CC(=O)C[C@@H](C)[C@H]1CC[C@@]2(C)C3=C(CC[C@]12C)[C@@]1(C)CC[C@H](OS(=O)(=O)[O-])[C@@](C)(COS(=O)(=O)[O-])[C@@H]1CC3.[Na+].[Na+]	4.51	4.51	4.51	4.51	9%	
5.22	5.22	5.22	5.22	5.22	5.22	5.22	5.22		CC(C)=CC(=O)C[C@@H](C)[C@H]1CC[C@@]2(C)[C@@H]3CC[C@H]4[C@](C)(CO)[C@@H](OS(=O)(=O)[O-])CC[C@@]45C[C@@]35CC[C@]12C.[Na+]	5.22	5.22	5.22	5.22	9%	
5.22	5.22	5.22	5.22	5.22	5.22	5.22	5.22		CC(C)=CC(=O)C[C@@H](C)[C@H]1CC[C@@]2(C)[C@@H]3CC[C@H]4[C@](C)(COS(=O)(=O)[O-])[C@@H](O)CC[C@@]45C[C@@]35CC[C@]12C.[Na+]	5.22	5.22	5.22	5.22	9%	
4.51	4.51	4.51	4.51	4.51	4.51	4.51	4.51		CC(C)CC(=O)C[C@@H](C)[C@H]1CC[C@@]2(C)[C@@H]3CC[C@H]4[C@](C)(COS(=O)(=O)[O-])[C@@H](OS(=O)(=O)[O-])CC[C@@]45C[C@@]35CC[C@]12C.[Na+].[Na+]	4.51	4.51	4.51	4.51	9%	
								4.52	CC(C)C[C@H](O)C[C@@H](C)[C@H]1CC[C@@]2(C)[C@@H]3CC[C@H]4[C@](C)(CO)[C@@H](OS(=O)(=O)O)CC[C@@]45C[C@@]35CC[C@]12C						
5.22	5.22	5.22	5.22	5.22	5.22	5.22	5.22		CC(C)=CC(=O)C[C@@H](C)[C@H]1CC[C@@]2(C)[C@@H]3CC[C@H]4[C@](C)(CO)[C@@H](O)CC[C@@]45C[C@@]35CC[C@]12C	5.22	5.22	5.22	5.22	9%	
